Drawing on ChEMBL document CHEMBL1124717, “Structural requirements for agonist actions at the benzodiazepine receptor: studies with analogues of 6-(benzyloxy)-4-(methoxymethyl)-beta-carboline-3-carboxylic acid ethyl ester” (J Med Chem, 1990), this text covers IC50, EC50 and logP for nine molecules.

Molecules are shown by their SMILES.

For series [1], the target named is GABA-A receptor; anion channel. Briefly: In vitro inhibition of [3H]flunitrazepam binding to GABA-A Benzodiazepine receptor of rat cerebral cortex membranes. In kind it is cell membranes, Membrane. The essentials:
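Washed rat cerebral cortex membranes (adult male Sprague-Dawley, 175–250 g) in 50 mM Tris-HCl pH 7.4, three wash spins at 20000g. Incubated with [3H]flunitrazepam (final 0.9–1.1 nM) and six to eight inhibitor concentrations for 120 min at 4 °C, then filtered. Nonspecific binding defined with Ro 15-1788 (10 μM). IC50 from sigmoid fit; mean of at least two determinations.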

The next series relates to Mus musculus. Kind of series: In vivo anticonvulsant activity was determined in male NIH/Swiss mice after intraperitoneal administration; Antagonist. Type of series: functional, organism-based. The essentials: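 Male NIH/Swiss mice (20–25 g) dosed ip with drug in 20% diluted Emulphor/80% saline, or vehicle. Antagonism run in groups of 10: test agent at various doses, diazepam (2.5 mg/kg) 15 min later, then PTZ challenge (80 mg/kg) after another 15 min. Seizures scored over 15 min. EC50 read graphically from percent convulsions versus log dose.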

Series [2] can be described thus: Partition coefficient (logP). In kind it is physicochemical. The conditions noted are these: octanol/water.

One may read the IC50 as the concentration at which inhibition is half-maximal. Lower therefore signals greater potency in that assay. In series [1], `CCOC(=O)c1ncc2c(c1COC)c1cc(OCc3ccccc3)ccc1n2C` returned an IC50 of 945 nM.

`CCOC(=O)c1ncc2[nH]c3ccccc3c2c1COC` returned an EC50 in the series with Mus musculus of 15 mg/kg. Also, the IC50 in series [1] stood at 2.3 nM.

For `CCOC(=O)c1[nH]cc2nc3ccc(OCc4ccccc4)cc3c-2c1CC`, the IC50 in series [1] is 22 nM.

As for `CCOC(=O)c1cc2c3cc(OCc4ccccc4)ccc3n(C)c2cn1`, the IC50 in series [1] is above 5000 nM.

In turn, `CCOC(=O)c1cc2c3cc(OCc4ccccc4)ccc3nc-2c[nH]1` registered a 50% inhibitory concentration (IC50) in series [1] of 8.9 nM.

By logP is commonly meant the decadic logarithm of the partition coefficient of the neutral form, usually between octanol and water. The molecule `CCOC(=O)c1ncc2[nH]c3ccc(OCc4ccccc4)cc3c2c1COC` returned a logP in series [2] of 3.97. In addition, the half-inhibitory concentration (IC50) in series [1] worked out at 1 nM.

For the molecule `CCOC(=O)c1[nH]cc2nc3ccc(OC)cc3c-2c1COC`, the EC50 in the series on Mus musculus was 1.25 mg/kg. In series [1], the 50% inhibitory concentration (IC50) was found to be 0.5 nM.

Consider `CCOC(=O)c1ncc2c(c1CC)c1cc(OCc3ccccc3)ccc1n2C`, for which the IC50 in series [1] is above 5000 nM.

The molecule `CCOC(=O)c1[nH]cc2nc3ccc(O)cc3c-2c1COC` yielded a logP in series [2] of 1.44. This molecule registered an IC50 in series [1] of 0.9 nM.
